In ChEMBL document CHEMBL2321751, “Optimization of chloronitrobenzamides (CNBs) as therapeutic leads for human African trypanosomiasis (HAT)” (J Med Chem, 2013):
Values after ≈ are worked out from the molar mass of the structure shown.

Tests used:
[1] = system: HEK293; experiment: Cytotoxicity against HEK293 cells after 72 hrs by Cell Titre Glo assay; format: cell-based; conditions: Homo sapiens, HEK293, 72 h
Procedure, shortened: (§1)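 Human cells grown to 80% confluence were plated in 384-well format and received compound dilutions by pin tool. After 72 h at 37 °C in 5% CO2, viability was measured by CellTiter-Glo luminescence.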

[2] = system: Raji; experiment: Cytotoxicity against human Raji cells after 72 hrs by Cell Titre Glo assay; format: cell-based; procedure, shortened: as §1
[3] = Kinetic solubility of the compound in PBS buffer at pH 7.4 after 18 hrs by UV spectrophotometric analysis; format: physicochemical; conditions: for solubility kinetic at 18 h: PBS buffer, pH 7.4, read-out: Kinetic_solubility; for Kinetic_solubility: buffer, pH 7.4, 18 h, BLD = below limit of detection
Procedure, shortened: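 Compound from a 10 mM stock was added to PBS pH 7.4 and left 18 h at room temperature. The suspension was filtered, and the filtrate was mixed 1:1 with 1-propanol. Solubility was derived from UV spectrum AUC (250–500 nm) relative to a 1-propanol/PBS reference. Run in triplicate.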

[4] = Permeability of the compound at pH 7.4 by PAMPA; format: ADME; conditions: for Papp: PAMPA, read-out: permeability; for permeability: pampa, BLD = below limit of detection
Procedure, shortened: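 Compound (10 mM DMSO stock) was diluted in system solution buffer pH 7.4 and placed in the donor chamber of a PAMPA sandwich whose membrane was coated with GIT lipid. Acceptor buffer filled the acceptor chamber, and the assembly was stirred for 30 min. Donor and acceptor UV spectra (250–500 nm) were compared with a reference to give the permeability coefficient. Run in triplicate.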

[5] = system: HepG2; experiment: Cytotoxicity against human HepG2 cells after 72 hrs by Cell Titre Glo assay; format: cell-based; conditions: HepG2, 72 h; procedure, shortened: as §1
[6] = system: BJ; experiment: Cytotoxicity against human BJ cells after 72 hrs by Cell Titre Glo assay; format: cell-based; procedure, shortened: as §1
[7] = system: Trypanosoma brucei brucei; experiment: Antitrypanosomal activity against Trypanosoma brucei brucei 221 after 48 hrs by Cell Titre Glo assay; format: functional, organism-based; conditions: Trypanosoma brucei, 221, 48 h
Procedure, shortened: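 Bloodstream-form parasites grown in HMI-9 with 10% heat-inactivated FBS, 10% Serum Plus and penicillin/streptomycin at 37 °C, 5% CO₂, to 1 × 10⁶ cells/mL. Diluted to 1 × 10⁴ cells/mL, then dosed with a DMSO dilution series by pin transfer. Incubated 48 h at 37 °C, 5% CO₂. Viability read by CellTiter-Glo luminescence. EC₅₀ from a variable-slope sigmoidal fit. Mean of six replicates, errors as 95% CI.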

solubility kinetic at 18 h [3]	Papp [4]	EC50 [7]	Kinetic_solubility [3]	permeability [4]	SMILES	EC50 [1]	EC50 [2]	EC50 [5]	EC50 [6]
0.78 µM (≈ 0.295 µg/mL)	3 ×10⁻⁶ cm/s	3.5 µM	–	–	O=C(Nc1nc(-c2cccc(F)c2)cs1)c1cc([N+](=O)[O-])ccc1Cl	8.7 µM	11 µM	18 µM	24 µM
0.09 µM (≈ 0.0381 µg/mL)	274 ×10⁻⁶ cm/s	0.12 µM	–	–	COc1ccc(-c2nc3ccccc3o2)cc1NC(=O)c1cc([N+](=O)[O-])ccc1Cl	> 25 µM	> 25 µM	> 25 µM	> 25 µM
–	–	1.1 µM	BLD	BLD	O=C(Nc1ccc(-c2nc3ccccc3s2)cc1)c1cc([N+](=O)[O-])ccc1Cl	> 27 µM	> 27 µM	> 27 µM	> 27 µM
1.4 µM (≈ 0.55 µg/mL)	352 ×10⁻⁶ cm/s	26 µM	–	–	O=C(Nc1cccc(-c2nc3ccccc3[nH]2)c1)c1cc([N+](=O)[O-])ccc1Cl	> 27 µM	20.7 µM	> 27 µM	> 27 µM
–	–	> 33 µM	–	–	O=C(Nc1ccccc1-c1nc2ccccc2s1)c1cc([N+](=O)[O-])ccc1Cl	> 27 µM	> 27 µM	> 27 µM	> 27 µM
0.01 µM (≈ 0.0044 µg/mL)	12 ×10⁻⁶ cm/s	0.33 µM	–	–	COc1cc(Cl)c(C(=O)Nc2cccc(-c3nc4ccccc4s3)c2)cc1[N+](=O)[O-]	> 25 µM	> 25 µM	> 25 µM	> 25 µM
0.57 µM (≈ 0.2 µg/mL)	10 ×10⁻⁶ cm/s	5.6 µM	–	–	O=C(Nc1nc2ccc(F)cc2s1)c1cc([N+](=O)[O-])ccc1Cl	> 27 µM	> 27 µM	> 27 µM	> 27 µM
0.31 µM (≈ 0.126 µg/mL)	–	0.02 µM	–	BLD	Cc1ccc(-c2nc3ccccc3o2)cc1NC(=O)c1cc([N+](=O)[O-])ccc1Cl	> 14 µM	> 14 µM	> 14 µM	> 14 µM
–	24 ×10⁻⁶ cm/s	0.31 µM	BLD	–	COC(=O)C1CCN(c2cc(Cl)c(C(=O)Nc3cc(-c4nc5ccccc5s4)ccc3C)cc2[N+](=O)[O-])CC1	> 25 µM	> 25 µM	> 25 µM	> 25 µM
0.12 µM (≈ 0.0423 µg/mL)	26 ×10⁻⁶ cm/s	1.9 µM	–	–	O=C(Nc1ccc(-c2ccccc2)cc1)c1cc([N+](=O)[O-])ccc1Cl	> 27 µM	> 27 µM	> 27 µM	> 27 µM
0.43 µM (≈ 0.189 µg/mL)	48 ×10⁻⁶ cm/s	> 10 µM	–	–	Cc1cc(NC(=O)c2cc([N+](=O)[O-])ccc2Cl)cc(-c2nc3ccccc3s2)c1O	> 25 µM	> 25 µM	> 25 µM	> 25 µM
0.26 µM (≈ 0.114 µg/mL)	–	3.6 µM	–	BLD	COc1ccc(NC(=O)c2cc([N+](=O)[O-])ccc2Cl)cc1-c1nc2ccccc2s1	> 25 µM	> 25 µM	> 25 µM	> 25 µM
0.1 µM (≈ 0.0444 µg/mL)	–	0.24 µM	–	BLD	O=C(Nc1cc(-c2nc3ccccc3s2)ccc1Cl)c1cc([N+](=O)[O-])ccc1Cl	> 25 µM	> 25 µM	> 25 µM	> 25 µM
0.72 µM (≈ 0.265 µg/mL)	242 ×10⁻⁶ cm/s	12 µM	–	–	O=C(Nc1nc2c(Cl)cccc2s1)c1cc([N+](=O)[O-])ccc1Cl	> 27 µM	15 µM	> 27 µM	> 27 µM
0.09 µM (≈ 0.0381 µg/mL)	105 ×10⁻⁶ cm/s	0.22 µM	–	–	Cc1cc(NC(=O)c2cc([N+](=O)[O-])ccc2Cl)cc(-c2nc3ccccc3o2)c1O	> 25 µM	> 25 µM	> 25 µM	> 25 µM
2.2 µM (≈ 0.937 µg/mL)	307 ×10⁻⁶ cm/s	> 33 µM	–	–	O=C(Nc1cccc(-c2nc3ccccc3s2)c1)c1cc([N+](=O)[O-])c(O)cc1Cl	> 25 µM	> 25 µM	> 25 µM	> 25 µM
–	< 1 ×10⁻⁶ cm/s	0.73 µM	BLD	–	Cc1ccc(-c2nc3ccccc3s2)cc1NC(=O)c1cc([N+](=O)[O-])c(N2CCCCC2)cc1Cl	> 25 µM	> 25 µM	> 25 µM	> 25 µM

solubility kinetic at 18 h [3]	Papp [4]	EC50 [7]	Kinetic_solubility [3]	permeability [4]	SMILES	EC50 [1]	EC50 [2]	EC50 [5]	EC50 [6]
0.59 µM (≈ 0.325 µg/mL)	17 ×10⁻⁶ cm/s	0.5 µM	–	–	Cc1ccc(-c2nc3ccccc3s2)cc1NC(=O)c1cc([N+](=O)[O-])c(N2CCC(C(=O)O)CC2)cc1Cl	> 25 µM	> 25 µM	> 25 µM	> 25 µM
–	–	–	–	–	O=C(Nc1ccc(Cl)cc1)c1cc([N+](=O)[O-])ccc1Cl	> 27 µM	> 27 µM	> 27 µM	> 27 µM
–	214 ×10⁻⁶ cm/s	0.3 µM	BLD	–	O=C(Nc1cc(-c2nc3ccccc3o2)ccc1F)c1cc([N+](=O)[O-])ccc1Cl	> 25 µM	> 25 µM	> 25 µM	> 25 µM
0.41 µM (≈ 0.182 µg/mL)	3 ×10⁻⁶ cm/s	0.32 µM	–	–	O=C(Nc1ccc(Cl)c(-c2nc3ccccc3s2)c1)c1cc([N+](=O)[O-])ccc1Cl	> 25 µM	> 25 µM	> 25 µM	> 25 µM
0.17 µM (≈ 0.0988 µg/mL)	< 1 ×10⁻⁶ cm/s	0.72 µM	–	–	COC(=O)C1CCN(c2cc(Cl)c(C(=O)Nc3cc(-c4nc5ccccc5s4)ccc3OC)cc2[N+](=O)[O-])CC1	> 25 µM	> 25 µM	> 25 µM	> 25 µM
0.03 µM (≈ 0.014 µg/mL)	< 1 ×10⁻⁶ cm/s	0.47 µM	–	–	Cc1ccc(-c2nc3ccccc3s2)cc1NC(=O)c1cc([N+](=O)[O-])c(N(C)C)cc1Cl	> 25 µM	> 25 µM	> 25 µM	> 25 µM
0.19 µM (≈ 0.0969 µg/mL)	10 ×10⁻⁶ cm/s	0.52 µM	–	–	CCOC(=O)Cc1cc(Cl)c(C(=O)Nc2cc(-c3nc4ccccc4s3)ccc2C)cc1[N+](=O)[O-]	> 25 µM	> 25 µM	> 25 µM	> 25 µM
–	3 ×10⁻⁶ cm/s	4.6 µM	BLD	–	O=C(Nc1nc(-c2ccc(Cl)cc2)cs1)c1cc([N+](=O)[O-])ccc1Cl	15 µM	12 µM	> 27 µM	18 µM
0.023 µM (≈ 0.00979 µg/mL)	–	> 33 µM	–	BLD	O=C(Nc1ccc(O)c(-c2nc3ccccc3s2)c1)c1cc([N+](=O)[O-])ccc1Cl	> 25 µM	> 25 µM	> 25 µM	> 25 µM
6.7 µM (≈ 3.24 µg/mL)	< 1 ×10⁻⁶ cm/s	0.8 µM	–	–	O=C(O)COc1cc(Cl)c(C(=O)Nc2cccc(-c3nc4ccccc4s3)c2)cc1[N+](=O)[O-]	> 25 µM	> 25 µM	> 25 µM	> 25 µM
–	–	> 16 µM	–	–	O=C(CNc1ccc(-c2nc3ccccc3s2)cc1)c1cc([N+](=O)[O-])ccc1Cl	> 27 µM	> 27 µM	> 27 µM	> 27 µM
–	–	0.68 µM	BLD	BLD	Cc1c(NC(=O)c2cc([N+](=O)[O-])ccc2Cl)cccc1-c1nc2ccccc2s1	> 25 µM	> 25 µM	> 25 µM	> 25 µM
0.41 µM (≈ 0.145 µg/mL)	–	1.2 µM	–	BLD	O=C(Nc1cccc(-c2ccccc2)c1)c1cc([N+](=O)[O-])ccc1Cl	22 µM	> 27 µM	> 27 µM	> 27 µM
0.21 µM (≈ 0.119 µg/mL)	5 ×10⁻⁶ cm/s	0.64 µM	–	–	COc1ccc(-c2nc3ccccc3s2)cc1NC(=O)c1cc([N+](=O)[O-])c(N2CCC(C(=O)O)CC2)cc1Cl	> 25 µM	> 25 µM	> 25 µM	> 25 µM
1.2 µM (≈ 0.442 µg/mL)	138 ×10⁻⁶ cm/s	8.1 µM	–	–	O=C(Nc1nc2ccc(Cl)cc2s1)c1cc([N+](=O)[O-])ccc1Cl	> 27 µM	> 27 µM	> 27 µM	> 27 µM
–	44 ×10⁻⁶ cm/s	9.6 µM	BLD	–	O=C(Nc1cc(C(F)(F)F)cc(C(F)(F)F)c1)c1cc([N+](=O)[O-])ccc1Cl	14 µM	14 µM	> 27 µM	22 µM
